From ChEMBL document CHEMBL1131287, “Design, synthesis, and biological activities of potent and selective somatostatin analogues incorporating novel peptoid residues” (J Med Chem, 1998)
Square brackets hold non-standard residues; d marks the D form. Peptide text beside a SMILES is read from it.

How the values were obtained:
Assay type in all cases: cell-based
[1] = target: T1, Somatostatin receptor type 3 (Homo sapiens, UniProt P32745); experiment: In vitro inhibition of radioligand binding to human somatostatin receptor (hsst3) expressed in CHO cells.
Method in brief: (§1)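 Competition binding on cell or membrane homogenates in 10 mM HEPES pH 7.5 with 0.5% BSA, 5 mM MgCl2 and 5 μg/mL bacitracin, 1 h at room temperature. Nonspecific binding with 1 μM SRIF14. Gamma counting, triplicates, nonlinear regression, reported as pKD.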

[2] = target: T2, Somatostatin receptor type 5 (Homo sapiens, UniProt P35346); experiment: In vitro inhibition of radioligand binding to human Somatostatin receptor type 5 expressed in CHO-K1 cells.
Method in brief: (§2)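 Membranes from CHO-K1 clones stably expressing the hsst subtype (pCMV, G418-selected), washed in 50 mM Tris-HCl. Stopped by PEI-treated GF/C filtration. Specific binding was defined against 1000 nM SRIF-14.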

[3] = target: T3, Somatostatin receptor type 2 (Homo sapiens, UniProt P30874); experiment: In vitro inhibition of radioligand binding to human somatostatin receptor (hsst2) expressed in CHO-K1 cells.
Method in brief: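 hsst2 stably expressed in CHO-K1 cells; washed membranes were used. Radioligand was 0.05 nM [125I]MK-678, incubated 90 min at 25 °C in 50 mM HEPES pH 7.4 buffer with BSA, MgCl2 and protease inhibitors. Filtered on PEI-soaked GF/C filters. Specific binding was defined against 1000 nM MK-678.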

[4] = target: T4, Somatostatin receptor type 4 (Homo sapiens, UniProt P31391); experiment: In vitro inhibition of radioligand binding to human somatostatin receptor (hsst4) expressed in CHO-K1 cells.; method in brief: as §2
[5] = target: T2, Somatostatin receptor type 5; experiment: In vitro inhibition of radioligand binding to human Somatostatin receptor type 5 expressed in CCL-39 cells.; method in brief: as §1
[6] = target: T3, Somatostatin receptor type 2; experiment: In vitro inhibition of radioligand binding to human somatostatin receptor (hsst2) expressed in CHO cells.; method in brief: as §1
[7] = target: T4, Somatostatin receptor type 4; experiment: In vitro inhibition of radioligand binding to human somatostatin receptor (hsst4) expressed in CHO cells.; method in brief: as §1
[8] = target: T5, Somatostatin receptor type 1 (Homo sapiens, UniProt P30872); experiment: In vitro inhibition of radioligand binding to human somatostatin receptor (hsst1) expressed in hSF6 cells.; method in brief: as §1
[9] = target: T5, Somatostatin receptor type 1; experiment: In vitro inhibition of radioligand binding to human somatostatin receptor (hsst1) expressed in CHO-K1 cells.; method in brief: as §2
[10] = target: T1, Somatostatin receptor type 3; experiment: In vitro inhibition of radioligand binding to human somatostatin receptor (hsst3) expressed in CHO-K1 cells.; method in brief: as §2

T5 sequence (P30872 whole entry): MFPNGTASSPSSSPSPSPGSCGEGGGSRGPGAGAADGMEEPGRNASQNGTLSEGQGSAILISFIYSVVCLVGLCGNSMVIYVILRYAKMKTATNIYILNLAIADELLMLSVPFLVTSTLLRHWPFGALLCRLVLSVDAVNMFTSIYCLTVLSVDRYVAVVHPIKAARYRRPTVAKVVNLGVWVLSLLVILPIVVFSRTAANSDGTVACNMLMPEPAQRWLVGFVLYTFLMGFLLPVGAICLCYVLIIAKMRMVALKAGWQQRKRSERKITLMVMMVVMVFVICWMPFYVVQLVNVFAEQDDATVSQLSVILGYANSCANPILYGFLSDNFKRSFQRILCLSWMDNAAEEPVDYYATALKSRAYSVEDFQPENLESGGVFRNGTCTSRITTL
T2 sequence (P35346 whole entry): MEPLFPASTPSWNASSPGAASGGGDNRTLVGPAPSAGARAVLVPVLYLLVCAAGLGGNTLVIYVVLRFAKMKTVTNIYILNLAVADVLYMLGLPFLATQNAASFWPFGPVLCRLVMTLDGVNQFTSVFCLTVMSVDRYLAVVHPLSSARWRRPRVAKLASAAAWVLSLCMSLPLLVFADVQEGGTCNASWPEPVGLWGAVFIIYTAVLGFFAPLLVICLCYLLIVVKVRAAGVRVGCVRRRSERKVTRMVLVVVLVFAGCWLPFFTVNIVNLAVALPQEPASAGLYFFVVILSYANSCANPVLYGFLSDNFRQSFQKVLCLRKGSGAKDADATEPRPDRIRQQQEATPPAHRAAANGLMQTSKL
T1 sequence (P32745 whole entry): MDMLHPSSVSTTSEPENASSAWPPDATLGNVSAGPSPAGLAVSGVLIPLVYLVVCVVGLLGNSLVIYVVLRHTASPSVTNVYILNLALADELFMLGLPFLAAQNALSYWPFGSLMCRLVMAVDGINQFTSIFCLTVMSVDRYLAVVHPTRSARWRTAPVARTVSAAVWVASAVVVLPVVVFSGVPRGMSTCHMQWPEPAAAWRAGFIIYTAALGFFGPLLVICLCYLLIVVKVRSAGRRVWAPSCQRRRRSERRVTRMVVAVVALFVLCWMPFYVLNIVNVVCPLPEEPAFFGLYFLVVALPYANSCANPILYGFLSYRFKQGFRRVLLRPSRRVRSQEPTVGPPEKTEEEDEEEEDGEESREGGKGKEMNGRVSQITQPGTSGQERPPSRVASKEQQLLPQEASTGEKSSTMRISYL
T4 sequence (P31391 whole entry): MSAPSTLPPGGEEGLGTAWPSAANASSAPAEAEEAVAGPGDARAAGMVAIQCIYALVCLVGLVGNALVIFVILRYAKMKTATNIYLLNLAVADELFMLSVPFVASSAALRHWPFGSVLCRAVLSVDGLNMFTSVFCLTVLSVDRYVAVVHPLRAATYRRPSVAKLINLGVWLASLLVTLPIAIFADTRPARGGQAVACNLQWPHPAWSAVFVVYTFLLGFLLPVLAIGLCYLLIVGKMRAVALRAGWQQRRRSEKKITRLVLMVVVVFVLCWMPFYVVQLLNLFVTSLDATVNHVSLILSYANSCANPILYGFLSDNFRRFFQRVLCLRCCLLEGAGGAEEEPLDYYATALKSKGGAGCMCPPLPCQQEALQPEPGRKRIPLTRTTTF
T3 sequence (P30874 whole entry): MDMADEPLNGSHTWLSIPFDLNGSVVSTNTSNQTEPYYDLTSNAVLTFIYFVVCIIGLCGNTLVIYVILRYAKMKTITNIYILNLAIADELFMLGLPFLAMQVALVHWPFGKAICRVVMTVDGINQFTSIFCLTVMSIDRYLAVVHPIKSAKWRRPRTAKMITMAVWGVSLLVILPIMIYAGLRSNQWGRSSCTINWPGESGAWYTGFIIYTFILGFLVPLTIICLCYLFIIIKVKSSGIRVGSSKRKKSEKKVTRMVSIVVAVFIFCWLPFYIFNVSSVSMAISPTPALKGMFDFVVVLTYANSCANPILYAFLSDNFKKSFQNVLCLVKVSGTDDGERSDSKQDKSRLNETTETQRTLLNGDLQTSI

SMILES | Kd ([1]; cho) [nM] | Ki ([2]; cho-k1) [nM] | Ki ([3]; cho-k1) [nM] | Ki ([4]; cho-k1) [nM] | Kd ([5]; ccl-39) [nM] | Kd ([6]; cho) [nM] | Kd ([7]; cho) [nM] | Kd [8] [nM] | Ki ([9]; cho-k1) [nM] | Ki ([10]; cho-k1) [nM] | Kd [1] [nM] | Ki [2] [nM] | Ki [3] [nM] | Ki [4] [nM] | Kd [5] [nM] | Kd [6] [nM] | Kd [7] [nM] | Ki [9] [nM] | Ki [10] [nM]
C[C@@H](O)[C@@H]1NC(=O)[C@H](CCCCN)NC(=O)[C@@H](Cc2c[nH]c3ccccc23)NC(=O)[C@H](Cc2ccccc2)NC(=O)CN(Cc2ccccc2)C(=O)[C@H](Cc2ccccc2)NC1=O | 282 | 101 | 6.98 | > 1000 | 69 | 2.95 | 4680 | 7080 | > 1000 | 253 | – | – | – | – | – | – | – | – | –
C[C@H](c1ccccc1)N1CC(=O)N[C@@H](Cc2ccccc2)C(=O)N[C@H](Cc2c[nH]c3ccccc23)C(=O)N[C@@H](CCCCN)C(=O)N[C@@H]([C@@H](C)O)C(=O)N[C@@H](Cc2ccccc2)C1=O | 407 | 33.5 | 2.33 | > 1000 | 288 | 2.04 | 4170 | 3550 | > 1000 | 425 | – | – | – | – | – | – | – | – | –
C[C@@H](O)[C@@H]1NC(=O)[C@H](CCCCN)NC(=O)[C@@H](Cc2c[nH]c3ccccc23)NC(=O)[C@H](Cc2ccccc2)NC(=O)[C@@H]2CCCN2C(=O)[C@H](Cc2ccccc2)NC1=O (cyclo(PF[dW]KTF)) | – | – | – | – | – | – | – | 4570 | – | – | 525 | 25 | 5.1 | > 1000 | 7.6 | 0.76 | 8910 | > 1000 | 129
C[C@@H](O)[C@@H]1NC(=O)[C@H](CCCCN)NC(=O)[C@@H](Cc2c[nH]c3ccccc23)NC(=O)[C@H](Cc2ccccc2)NC(=O)CN([C@@H](C)c2ccccc2)C(=O)[C@H](Cc2ccccc2)NC1=O | 339 | 87 | 29.5 | 987 | 115 | 6.17 | 2630 | 13200 | > 1000 | 797 | – | – | – | – | – | – | – | – | –
